The source of these data is ChEMBL document CHEMBL1145785, “Design, synthesis, and structure-activity relationships of alkylcarbamic acid aryl esters, a new class of fatty acid amide hydrolase inhibitors” (J Med Chem, 2003).

Assay [1] addresses T1, Fatty-acid amide hydrolase 1 (Rattus norvegicus, UniProt P97612).
T1 sequence (P97612 whole entry): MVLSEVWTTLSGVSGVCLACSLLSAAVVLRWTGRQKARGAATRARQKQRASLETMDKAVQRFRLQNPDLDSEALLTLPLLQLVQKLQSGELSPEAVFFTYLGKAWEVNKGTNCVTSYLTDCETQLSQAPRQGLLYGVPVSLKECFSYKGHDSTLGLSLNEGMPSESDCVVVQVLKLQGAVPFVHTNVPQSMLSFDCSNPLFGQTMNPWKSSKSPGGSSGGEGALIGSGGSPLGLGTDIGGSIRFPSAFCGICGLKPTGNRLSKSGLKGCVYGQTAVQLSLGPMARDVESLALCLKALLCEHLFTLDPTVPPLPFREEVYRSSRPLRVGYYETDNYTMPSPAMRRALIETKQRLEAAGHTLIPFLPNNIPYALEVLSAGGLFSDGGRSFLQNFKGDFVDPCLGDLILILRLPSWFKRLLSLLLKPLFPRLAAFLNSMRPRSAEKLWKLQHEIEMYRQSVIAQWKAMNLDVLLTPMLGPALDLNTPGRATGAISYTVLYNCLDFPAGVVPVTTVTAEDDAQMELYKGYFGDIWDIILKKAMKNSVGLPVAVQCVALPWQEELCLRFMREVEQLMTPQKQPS
As to the kind of experiment: Fatty acid amide hydrolase inhibitory activity in rat brain membrane using [3H]anandamide as a substrate. The assay is classed as cell membranes. The gist of the method:
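Membrane fractions prepared from rat brain homogenates. FAAH activity measured as hydrolysis of [3H]anandamide, radiolabelled on the ethanolamine (60 Ci/mmol), used as substrate. IC50 taken as the half-maximal concentration for inhibition of hydrolysis.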

Assay [2] deals with T1, Fatty-acid amide hydrolase 1. As to the kind of experiment: Inhibition of [3H]anandamide binding to fatty acid amide hydrolase of rat brain membrane. The gist of the method:
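Membrane fractions prepared from rat brain homogenates; FAAH activity measured as hydrolysis of anandamide[ethanolamine-3H] (60 Ci/mmol) as substrate. Value reported as half-maximal inhibitory concentration (IC50) of FAAH activity.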

Where only a bound is given, the exact number is not on record here.

Consider `S=C(NC1CCCCC1)Sc1ccc2ccccc2c1`, for which, in assay [1], the IC50 is > 30 µM.
Still for that read-out and setting: the result for `O=C(NC1CCCCC1)Sc1ccc2ccccc2c1` reads 15.6 µM; that for `CCNC(=O)Oc1ccc(C)cc1`, > 30 µM.
Turning to `O=C(NC1CCCCC1)Oc1ccc2cccc(Br)c2c1`, the IC50 in assay [2] and in assay [1] was 0.174 µM each time.
For the compound `O=C(NC1CCCCC1)Oc1ccc(/C=C/c2ccccc2)cc1`, the IC50 in assay [2] is 3.31 µM.
The same measure, in the same setting: the result for `O=C(NC1CCCCC1)Oc1ccc(-c2ccccc2)cc1` reads 2.29 µM.
As for `O=C(Nc1cccc(-c2ccccc2)c1)OC1CCCCC1`, the IC50 in assay [1] is > 30 µM.
The same measure, in the same setting: the result for `O=C(Cc1ccc2ccccc2c1)NC1CCCCC1` reads > 30 µM; that for `CNC(=O)Oc1ccc2ccccc2c1`, 18.3 µM; that for `S=C(NC1CCCCC1)Oc1ccc2ccccc2c1`, > 30 µM.
In the case of `Cc1cccc(OC(=O)NC2CCCCC2)c1`, the IC50 is 0.813 µM in assay [2] and 0.808 µM in assay [1].
For `O=C(Nc1ccc2ccccc2c1)NC1CCCCC1`, the IC50 in assay [1] is > 30 µM.
With `CCCCNC(=O)Oc1ccc(F)cc1`, the IC50 in assay [2] and in assay [1] was 11.5 µM each time.
As to `S=C(Nc1ccc2ccccc2c1)NC1CCCCC1`, in assay [1], the IC50 was > 30 µM.
For the compound `CCc1ccc2cc(OC(=O)NC3CCCCC3)ccc2c1`, the IC50 in assay [2] was 3.55 µM; in assay [1] it was 3.53 µM.
In the same order, the values of `O=C(NC1CCCCC1)Oc1ccc(/C=C\c2ccccc2)cc1` are 0.263 µM and 0.266 µM.
As to `CCCCNC(=O)Oc1ccc(OCc2ccccc2)cc1`, the IC50 was 0.389 µM in assay [2] and 0.39 µM in assay [1].
For `CCCCCc1cccc(OC(=O)NC2CCCCC2)c1` the same measures were 0.186 µM and 0.188 µM.
In the case of `CNC(=O)Oc1cccc2ccccc12` [CARBARIL], the 50% inhibitory concentration (IC50) in assay [1] was > 30 µM.
Regarding `O=C(NC1CCCCC1)Oc1cccc(-c2ccccc2)c1`, the IC50 in assay [2] was 0.0631 µM.
Turning to `O=C(NC1CCCCC1)OCCCCCc1ccccc1`, the IC50 in assay [1] is > 30 µM.
`O=C(NC1CCCCC1)Oc1ccccc1`: the IC50 in assay [2] is 3.8 µM; in assay [1], 3.78 µM.
For `Cc1ccc(OC(=O)NC2CCCCC2)cc1`, in assay [2], the IC50 was 5.37 µM.
On to `CCCCCCOC(=O)NC1CCCCC1`, for which, in assay [1], half-maximal inhibition (IC50) was put at 3.76 µM.
Compound `O=C(NC1CCCCC1)Oc1ccc2ccccc2c1` gave an IC50 in assay [2] of 0.324 µM.
Still for that read-out and setting: the result for `CCCCNC(=O)Oc1ccc2cc(Br)ccc2c1` reads 0.759 µM.
